# UPR CHOP act: activators of apoptotic arm of unfolded protein response (CHOP); CHO-CHOP luciferase reporter, UPR activation, luminescence; percent of tunicamycin response over DMSO baseline; activation, % at 10 µM; 0.34% of 330,000 active;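 active = at 10 µM dose, activation of 40% or more, normalized to positive control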;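 note: 100% = tunicamycin at 10 µg/mL and 0% = DMSO alone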
#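 Assay system: CHO-CHOP cells, stable luciferase reporter of PERK-eIF2a-CHOP signalling / Buffer or medium: F12 plus 10% serum / Compound dosing: one dose, 10 µM in 0.5% DMSO / Times: 6 h compound treatment, 37 °C / Technique: luciferase luminescence / Read-out: % reporter activation, DMSO baseline versus tunicamycin full activation / Benchmarks: tunicamycin and DMSO controls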
# Mdm2-MdmX inh: inhibitors of human Mdm2/MdmX interaction; O15151+Q00987; 3% of 330,000 active; inhibition, % at 8 µM; AID 485346; SaOS-2 split-luciferase Mdm2/MdmX complementation, luminescence;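 active = inhibition of at least 50% at 8 µM in the primary screen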
# XBP1 UPR activ: activators of adaptive arm of unfolded protein response (XBP1). CHO-XBP1 luciferase reporter, IRE1-XBP1 UPR activation, luminescence; percent of tunicamycin response, DMSO as zero. activation, % at 20 µM. 0.33% of 330,000 active. AID 463104;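 active = versus positive control, 20 µM dose yields 30% or more activation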;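 note: 100% = tunicamycin at 10 µg/mL and 0% = DMSO only wells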
#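 Material: CHO-XBP1 cells stably carrying IRE1-XBP1-driven luciferase reporter | Medium: F12 with 10% serum | Compound dosing: 20 µM single concentration, DMSO 1% | Incubation: Overnight seeding at 37 °C, 6 h compound treatment at 37 °C | Detection: Steady-Glo luminescence read | Read-out basis: % activation of reporter signal versus tunicamycin and DMSO controls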
# Apaf-1 inh: human Apaf-1 inhibition. O14727. reconstituted apoptosome caspase-3 activity, DEVD-Rh110 fluorescence. inhibition, % at 20 µM. 0.71% of 330,000 active; active = inhibition of at least 40% at 20 µM;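 note: plate controls were DMSO wells for no effect and DEVD-CHO caspase inhibitor wells for full effect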
#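 Material: reconstituted apoptosome with Apaf-1, cytochrome c, caspase-9, procaspase-3, dATP; medium: pH 7.5 Hepes buffer with CHAPS, BSA, DTT; also added: cytochrome c and DEVD-Rh110 substrate; timing: 30 min plus 50 min, RT; signal: Rh110 fluorescence intensity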
# UBC13 inh: human UBC13 polyubiquitination inhibition | AID 485273 | UBC13 polyubiquitin chain formation, TR-FRET | P61088 | 0.47% of 330,000 active | inhibition, % at 20 µM; in the data active = inhibition above about 45%, passing the limit was not always enough
# Mdm2 MdmX conf: confirmation of human Mdm2/MdmX interaction inhibitors; shares compounds with Mdm2-MdmX inh; Mdm2-MdmX binding, luminescent assay; inhibition, % at 8 µM; 55% of 10,000 active; AID 489028; in the data active = inhibition above about 40%
# Full FLuc ctr: full-length luciferase inhibition in Mdm2/MdmX counter-screen; shares compounds with Mdm2-MdmX inh; SaOS-2 full-length luciferase counterscreen, luminescence; 77% of 6,200 active; inhibition, % at 8 µM;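 active = mean inhibition at 8 µM reaching about 37%, which flags the compound as non-specific, limit read from the data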;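 note: p53-null SaOS-2 cells with luciferase driven by a doxycycline-inducible promoter; compound on cells about two nights before reading with doxycycline added after day one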
# Numbers without * were called inactive; . = no result shown. In the library only some 4.1% were active in any assay of this set; here they are far more common.
SMILES,UPR CHOP act,Mdm2-MdmX inh,XBP1 UPR activ,Apaf-1 inh,UBC13 inh,Mdm2 MdmX conf,Full FLuc ctr
CC(=O)N1CCN(C(=O)CCc2nc3ccccc3c(=O)[nH]2)CC1,1.1,-10.9,-1.4,3.2,-4.9,.,.
NC(=O)c1ccc(NC(=O)COC(=O)c2c3c(nc4ccccc24)/C(=C\c2cccs2)CCC3)cc1,8.0,85.2*,8.6,-4.0,-9.7,75.0*,77.1*
Cc1ccc(C2C(C#N)=C(N)Oc3cc4c(cc32)OCO4)cc1 (stereo unspecified),-1.1,55.4*,4.7,6.8,14.7,65.2*,63.9*
COc1ccc(-c2ccc(SCC(=O)N3CCN(c4ccccc4)CC3)nn2)cc1,-0.8,52.3*,2.7,-0.7,-9.9,10.2,.
Cc1cc(NC(=O)C2CCCC2)n(-c2nc3ccccc3[nH]2)n1,0.8,53.5*,6.1,-6.6,-5.0,40.9*,62.6*
CC1C/C(=C/c2ccncc2)C(=O)/C(=C/c2ccncc2)C1 (stereo unspecified),35.7,99.0*,2.4,15.8,-10.3,99.2*,51.2*
COc1ccc(Nc2nc(-c3sc(C)nc3C)cs2)cc1,3.6,50.4*,6.2,14.1,-3.0,45.0*,61.4*
O=C(Nc1ccc(OC(=O)c2ccccc2)c(-c2nc3ccccc3s2)c1)c1ccccc1,15.2,67.9*,28.7,9.3,-11.6,31.7,.
Cc1cc2oc(=O)c(CC(=O)NCCCN(C)C)c(C)c2c2occ(C(C)(C)C)c12,4.0,94.0*,7.9,26.0,43.0,76.3*,41.1*
CC1(C)Cc2ccccc2C2CC(O)C(=O)N21 (stereo unspecified),-1.2,11.0,-1.1,36.4,-2.5,.,.
O=C(O)c1cc(N/N=C/c2ccncc2)ccc1Cl,-2.4,-14.0,-4.2,0.1,-18.5,.,.
Cn1c(=O)c2c(nc(Oc3ccc4c(c3)OCO4)n2Cc2ccc(Cl)cc2)n(C)c1=O,-0.7,33.2,-1.6,5.2,7.5,.,.
Brc1ccc(N/N=C(/N=Nc2nn[nH]n2)c2ccccc2)cc1,-3.4,76.8*,-1.6,17.0,-156.5,85.3*,14.4
Cc1ccc(-c2ccc(SCC(=O)N3CCN(c4ccccc4)CC3)nn2)cc1,3.2,-1.1,0.9,-5.3,6.9,.,.
Cc1ccc(NC(=O)c2cc(Cl)nc3ccccc23)cc1,1.1,29.7,-0.9,6.1,5.2,.,.
CCN(CC)c1ccc(/C=N/Nc2nc(C)cc(=O)[nH]2)c(O)c1,-3.6,63.7*,-0.5,6.8,-32.8,80.4*,22.4
O=C(Nc1nc(-c2nc3ccccc3s2)cs1)c1ccco1,4.5,72.6*,-0.6,4.2,-8.8,-14.8,.
Cc1ccnc(NC(=O)C(C)n2cc([N+](=O)[O-])cn2)c1 (stereo unspecified),-1.3,-8.3,-4.6,2.0,-6.4,.,.
O=C(NCCN1CCCC1=O)C1CCC(=O)N(CCc2cccc(F)c2)C1 (stereo unspecified),4.3,8.2,-2.2,-0.1,9.5,.,.
CC(C)(C)c1ccc(C(=O)NNC(=O)CNC(=O)c2cccs2)cc1,1.3,10.2,-1.1,12.9,-7.6,.,.
CCOc1ccc(NC(=O)c2cc(OC)nc3ccccc23)cc1,1.3,62.9*,8.0,1.3,5.1,59.1*,71.4*
O=C(Nc1cccc(NC(=O)c2cccs2)c1)c1ccc2c(c1)OCCO2,3.2,-15.7,3.3,12.0,8.6,.,.
COc1cc(C#Cc2c(-c3cncn3C)n(C)c3ccc(-c4cc(OC)c(OC)c(OC)c4)cc23)cc(OC)c1,15.3,95.7*,13.9,28.6,5.1,50.7*,61.6*
CCc1c(C)sc(NC(=O)C2CC2c2ccccc2)c1C(N)=O (stereo unspecified),2.3,56.7*,-0.9,-3.6,4.6,72.9*,55.4*
CCc1ccc2[nH]c3nc(SCc4nnc(-c5ccccc5)o4)nnc3c2c1,-1.5,56.1*,2.7,-1.1,-17.9,-5.5,.
SMILES,UPR CHOP act,Mdm2-MdmX inh,XBP1 UPR activ,Apaf-1 inh,UBC13 inh,Mdm2 MdmX conf,Full FLuc ctr
Cc1nc(Nc2ccccc2)c2oc3ccc(Cl)cc3c2n1,6.2,-4.3,11.1,4.1,6.8,.,.
O=C(Nc1nc2cc3c(cc2s1)OCCO3)c1ccco1,-8.4,70.7*,-9.1,8.4,2.1,68.3*,74.2*
O=C(CCN1C(=O)/C(=C/c2ccccc2Cl)SC1=S)NCCc1ccc(O)cc1,-0.9,78.4*,-3.1,6.6,7.8,39.2,47.8*
c1ccc(CCn2c3ccccc3c3nnc(SCc4ccc5nonc5c4)nc32)cc1,0.8,90.9*,-0.1,2.9,7.0,63.0*,43.5*
COc1ccccc1[C@H]1C(c2cccc(C)c2)=NN(c2ccccc2)[C@@H]1CO,1.8,55.9*,0.5,34.3,.,35.8,.
COc1ccc(C(=O)NCC(=O)OCC(=O)Nc2ncc(Cl)cc2Cl)cc1[N+](=O)[O-],0.4,-10.1,-2.9,9.8,-24.1,.,.
Cc1cccc(-n2c(C)c(C)c3c(N)ncnc32)c1,-0.4,32.1,-3.4,1.5,31.0,.,.
Cc1c(C(=O)Nc2ccncc2)sc2nc(-c3ccc(F)cc3)cn12,5.5,67.0*,4.2,-43.8,15.8,9.2,.
O=C(NNC(=O)C12CC3CC(CC(C3)C1)C2)c1cnccn1,0.9,9.6,2.8,4.0,0.7,.,.
CS(=O)(=O)c1nc(-c2ccco2)cc(C(F)(F)F)n1,-10.4,100.5*,-4.8,15.8,-9.6,100.5*,2.3
Cc1ccccc1Cn1nc(C)c(NC(=O)c2sc3ccccc3c2Cl)c1C,2.0,18.7,2.3,25.2,-9.8,.,.
CCN1CCN(CCCNC(=O)c2ccc3c(Cl)c4c(nc3c2)CCCC4)CC1,-0.4,73.2*,-0.7,13.8,7.5,46.4*,43.5*
Cc1nc(SCC(=O)NCc2ccccc2)c2c(=O)n(C)c(=O)n(C)c2n1,2.1,9.1,3.2,-5.9,-0.8,.,.
O=C(/C=C/c1cccc(Cl)c1)NCCN1CCOCC1,-0.7,76.0*,-2.1,6.9,-17.7,-17.7,.
Cc1ccc(C(=O)OCn2ncc(Cl)c(Cl)c2=O)cc1,-10.9,90.0*,-7.2,16.5,13.2,100.2*,0.6
CCOc1ccc(NC(=O)CN(C)C(=O)C2CCN(C(=O)c3ccc(Cl)cc3)CC2)cc1OCC,2.0,21.7,-1.4,-11.0,-4.1,.,.
CCOC(=O)/C=c1\s/c(=C\c2sccc2C)c(=O)n1CC(=O)NCc1ccc(C)cc1,53.9*,66.0*,63.9*,9.8,-1.8,13.7,.

# Screening results deposited in PubChem BioAssay by Sanford-Burnham Center for Chemical Genomics.
